The results in this text go back to ChEMBL document CHEMBL4715807, “Development of Small Molecules with a Noncanonical Binding Mode to HIV-1 Trans Activation Response (TAR) RNA” (J Med Chem, 2016).

Calls of active or inactive are those of the source. The rule behind the calls is not given here.

Experiment [1] can be described thus: Binding affinity to HIV1 23-2AP TAR by 2-AP based fluorescence assay. Set-up: species or system Human immunodeficiency virus 1. The conditions noted are these: read-out: Kd(app). Summed up: (§1)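 2-AP-labelled TAR hairpin (U23 or U25 replaced) annealed at 95 °C 3 min, cooled ≥30 min, used at 1 μM in PBS pH 7.4 with compound added from DMSO, 30 min at room temperature with rocking. Fluorescence read at ex 310/em 365 nm, compound fluorescence subtracted, normalized to free RNA. Apparent Kd from nonlinear fit; highest concentration 400 μM; triplicates, ± SD.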

Experiment [2] in a line: Binding affinity to HIV1 TAR by FRET based Tat/TAR displacement assay. Set-up: species or system Human immunodeficiency virus 1. The procedure, abridged:
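Unlabeled TAR (100 nM) with 16-mer Tat peptide (N-terminal FAM, C-terminal TAMRA; 12 nM) in 50 mM Tris pH 7.4, 20 mM KCl, 0.01% Triton X-100, 5% DMSO; compound added and incubated 30 min at room temperature with rocking. Read at ex 485/em 590 nm. Controls: complex alone for 0% inhibition, peptide alone for 100%.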

The nature of experiment [3]: Binding affinity to HIV1 25-2AP TAR by 2-AP based fluorescence assay. More on the design: species or system Human immunodeficiency virus 1. Conditions: read-out: Kd(app). Summed up:
as §1

The subject of experiment [4] is Human immunodeficiency virus 1. The experiment is described as follows: Binding affinity to HIV-1 TAR RNA 5'-UTR assessed as 1M7 reactivity reduction throughout TAR with residues U13-14, C19, and G32 by SHAPE analysis. The procedure, abridged:
(§2)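 RNA (5 pmol) heated to 90 °C 3 min, slowly cooled to 4 °C, in 50 mM Tris-HCl pH 8.0, 100 mM NaCl, 5 mM MgCl2, then 37 °C for 15 min. Ligand added to final 5 or 0.5 μM, 10 min at room temperature. 1M7 at final 3.5 mM (DMSO alone for control), 37 °C 5 min. Primer extension with SuperScript III, capillary electrophoresis; control peak areas subtracted.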

In experiment [5] the test system is Human immunodeficiency virus 1. Kind of experiment: Binding affinity to HIV-1 TAR RNA 5'-UTR assessed as induction of chemical reactivity by SHAPE analysis. The procedure, abridged: as §2
Experiment [6] deals with Human immunodeficiency virus 1. Kind of experiment: Effect on global topology of HIV-1 RNA 5'-UTR by SHAPE analysis. The procedure, abridged: as §2
In experiment [7] the test system is Human immunodeficiency virus 1. Kind of experiment: Binding affinity to HIV-1 TAR RNA 5'-UTR assessed as decrease in 1M7 reactivity for residue U25 within TAR bulge and U31, G33 and A35 within apical loop by SHAPE analysis. Summed up: as §2
Experiment [8] concerns Human immunodeficiency virus 1. The experiment is described as follows: Binding affinity to HIV1 TAR assessed as induction of chemical shift perturbations of TAR residues by NMR analysis. Summed up: (§3)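 NMR buffer: 20 mM d19-Bis-Tris pH 6.5, 10 mM NaCl, DSA reference, in D2O or 95% H2O/5% D2O. Ligand stocks 10 mM in d6-DMSO; free-ligand samples […], final DMSO 15%. RNA heated 90 °C 4 min, snap-cooled at −20 °C. 1D 1H with excitation sculpting; ligand line broadening with 10 μM TAR; TOCSY shift perturbations.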

Experiment [9] relates to Human immunodeficiency virus 1. Kind of experiment: Binding affinity to HIV1 TAR by NMR analysis. Summed up:
as §3

The subject of experiment [10] is Human immunodeficiency virus 1. The experiment is described as follows: Binding affinity to HIV1 TAR by TOCSY NMR analysis. Summed up:
as §3

Take `Cc1ccc2c(N)c(S(=O)(=O)Nc3cccc(C(F)(F)F)c3)sc2n1`: the Kd in experiment [1] and in experiment [3] was greater than 400 µM throughout. Besides, the IC50 (usually the midpoint of a concentration-inhibition curve) in experiment [2] is greater than 400 µM.

On to `Cc1ccc2c(N)c(C(=O)Nc3ccc(C(F)(F)F)cc3)sc2n1`, for which the Kd came out at 84.1 µM in experiment [1] and 75.3 µM in experiment [3]. In [2], this molecule displayed a half-inhibitory concentration (IC50) of 87 µM.

Take `Cc1ccc2c(N)c(-c3nnc(-c4cccc(Cl)c4)o3)sc2n1`: the Kd in experiment [1] came to 45.6 µM; in [3], 42.5 µM. Moreover, the IC50 in [2] was greater than 400 µM.

For `Cc1ccc2c(N)c(C(=O)NCc3cccc(C(F)(F)F)c3)sc2n1`, the Kd in experiment [1] amounted to 69.4 µM; in [3] it was 66.4 µM. Further, the IC50 in [2] is greater than 400 µM.

With `Cc1ccc2c(N)c(C(=O)Nc3cccc(C(F)(F)F)c3)sc2n1`, the Kd was found to be 54.1 µM in [1] and 47.7 µM in [3]. This molecule registered a half-maximal inhibitory concentration (IC50) in experiment [2] greater than 400 µM.

For the molecule `CC(C)c1ccc2c(N)c(C(=O)Nc3cccc(C(F)(F)F)c3)sc2n1`, the Kd was 107 µM in experiment [1] and 43.3 µM in experiment [3]. Also, in experiment [2], the half-inhibitory concentration (IC50) was greater than 400 µM.

On to `Cc1ccnc2sc(C(=O)Nc3cccc(C(F)(F)F)c3)c(N)c12`, for which the Kd amounted to 94.1 µM in [1] and 66.5 µM in experiment [3]. Also, the half-maximal inhibitory concentration (IC50) in experiment [2] was greater than 400 µM.

Turning to `Cc1ccc2c(N)c(C(=O)Nc3ccccn3)sc2n1`, the values for the Kd in experiment [1] and in experiment [3] were 64.3 µM and 50.3 µM, respectively. Also, the half-inhibitory concentration (IC50) in experiment [2] is greater than 400 µM.

Consider `Cc1ccc2c(n1)sc1c(=O)n(-c3cccc(C(F)(F)F)c3)c(=O)[nH]c12`, for which the Kd in experiment [1] and in [3] was greater than 400 µM in each case. Also, the IC50 in experiment [2] was greater than 400 µM.

As to `Nc1c(-c2nnc(-c3cccc(C(F)(F)F)c3)o2)sc2ncccc12`, the Kd in [1] is 44.1 µM; in [3], 50.2 µM. In experiment [2], the IC50 was determined as 37.6 µM.

`Cc1ccc2cc(C(=O)Nc3cccc(C(F)(F)F)c3)sc2n1`: the Kd in experiment [1] and in experiment [3] was greater than 400 µM in each case. The half-inhibitory concentration (IC50) in experiment [2] was greater than 400 µM.

As to `Cc1cnc2sc(C(=O)Nc3cccc(C(F)(F)F)c3)c(N)c2c1`, the Kd was 55.4 µM in [1] and 48.5 µM in [3]. This molecule also returned a half-inhibitory concentration (IC50) in experiment [2] greater than 400 µM.

With `Cc1ccc2c(N)c(C(=O)Nc3cccnc3)sc2n1`, the Kd in experiment [1] turned out to be 89.5 µM; in [3] it was 68 µM. Also, in experiment [2], the IC50 was greater than 400 µM.

For `Cc1ccc2c(N)c(C(=O)Nc3ccccc3C(F)(F)F)sc2n1`, the results for the Kd in experiment [1] and in experiment [3] were greater than 400 µM and 90.1 µM, respectively. In experiment [2], this molecule showed an IC50 of 90.4 µM.

On to `Cc1ccc2c(N)c(-c3nnc(-c4ccccc4)o3)sc2n1`, for which the Kd in [1] was 56.9 µM; in experiment [3] it was 44.6 µM. The molecule further gave an IC50 in experiment [2] greater than 300 µM.

On to `Cc1ccc2c(N)c(-c3nc(-c4cccc(C(F)(F)F)c4)no3)sc2n1`, for which the Kd came out at 46 µM in [1] and 47.7 µM in [3]. Further, the half-inhibitory concentration (IC50) in experiment [2] is 45.1 µM.

Consider `Cc1ccc2c(N)c(-c3nnc(-c4cccc(C(F)(F)F)c4)o3)sc2n1`, for which the outcome in [4] and in experiment [5] was Active. The figures for the Kd in [1] and in experiment [3] were 75 µM and 49.1 µM, respectively. The outcome in experiment [6] was inactive. This molecule also displayed an IC50 in [2] of 40.1 µM.

As for `Cc1ccc2c(N)c(C(=O)Nc3ccncc3)sc2n1`, the Kd in experiment [1] was 51.1 µM; in experiment [3], 40 µM. Besides, the result in experiment [5], in experiment [7], in experiment [9] and in experiment [10] was Active. In addition, in experiment [8], the Activity entry was “Dose-dependent effect”. Further, the result in experiment [6] was inactive. Also, the half-maximal inhibitory concentration (IC50) in experiment [2] was greater than 400 µM.

On to `Cc1ccc2c(N)c(S(=O)(=O)Nc3cccc(F)c3)sc2n1`, for which the Kd in experiment [1] and in experiment [3] was greater than 400 µM in each case. This molecule showed an IC50 in experiment [2] greater than 400 µM. For the same molecule, the result in experiment [9] was inactive.
